Laboratory results published in ChEMBL document CHEMBL4011636, “Utilization of an Active Site Mutant Receptor for the Identification of Potent and Selective Atypical 5-HT2C Receptor Agonists” (J Med Chem, 2017).
pEC50: −log10 of the molar value.

How the values were obtained:
[1] = biological target: T1, 5-hydroxytryptamine receptor 2B (Homo sapiens, UniProt P41595); assay: Agonist activity at recombinant human 5-HT2B receptor expressed in HEK293E cells assessed as induction of intracellular Ca2+ levels after 90 secs by Fluo-4-dye based FLIPR assay; type: cell-based, HEK293
Method in brief: (§1)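 HEK293E cells stably expressing human receptor (VNV isoform for 5-HT2C; ~400−795 fmol/mg protein), grown in DMEM with 10% dialyzed FBS and G418. Cells plated at 20 000/well in serum-free DMEM overnight at 37 °C, then loaded 1 h at room temperature with 5 μM Fluo-4 in HBSS/25 mM HEPES. Eleven compound concentrations added on FLIPR, Ca2+ signal read for 90 s. EC50 from a four-parameter logistic fit, at least triplicate.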

[2] = biological target: 5-hydroxytryptamine receptor 2A (Homo sapiens, UniProt P28223); assay: Agonist activity at recombinant human 5-HT2A receptor expressed in HEK293E cells assessed as induction of intracellular Ca2+ levels after 90 secs by Fluo-4-dye based FLIPR assay; type: cell-based, HEK293; method in brief: as §1
[3] = biological target: T2, 5-hydroxytryptamine receptor 2C (Homo sapiens) (UniProt P28335); assay: Intrinsic activity at recombinant human 5-HT2C receptor expressed in HEK293E cells assessed as induction of intracellular Ca2+ levels after 90 secs by Fluo-4-dye based FLIPR assay relative to serotonin; type: functional, cell-based; conditions: HEK293
T2 sequence (whole entry): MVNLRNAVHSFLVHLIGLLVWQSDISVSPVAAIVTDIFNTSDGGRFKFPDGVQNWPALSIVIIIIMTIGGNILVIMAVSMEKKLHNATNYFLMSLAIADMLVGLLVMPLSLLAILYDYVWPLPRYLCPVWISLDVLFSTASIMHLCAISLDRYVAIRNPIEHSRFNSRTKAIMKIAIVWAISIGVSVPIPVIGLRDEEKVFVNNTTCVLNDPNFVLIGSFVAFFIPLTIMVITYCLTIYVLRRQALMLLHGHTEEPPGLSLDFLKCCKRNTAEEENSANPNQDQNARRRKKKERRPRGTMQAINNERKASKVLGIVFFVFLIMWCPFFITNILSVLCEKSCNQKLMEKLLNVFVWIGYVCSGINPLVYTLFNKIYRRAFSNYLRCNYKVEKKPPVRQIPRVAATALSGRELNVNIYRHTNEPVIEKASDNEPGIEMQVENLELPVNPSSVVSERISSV
Method in brief: (§2)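 FLIPR Fluo-4 Ca2+ assay in HEK293E cells stably expressing the human receptor (VNV isoform for 5-HT2C), eleven-point concentration series, 90 s read. Response normalized to 3 μM serotonin on the same plate (defined as IA = 1). Intrinsic activity taken from a four-parameter logistic fit.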

[4] = biological target: T3, 5-hydroxytryptamine receptor 2C (Homo sapiens, UniProt P28335); assay: Agonist activity at recombinant human 5-HT2C receptor expressed in HEK293E cells assessed as induction of intracellular Ca2+ levels after 90 secs by Fluo-4-dye based FLIPR assay; type: functional, cell-based, HEK293; method in brief: as §1
T3 sequence (P28335 whole entry): T2 sequence (whole entry)

[5] = Metabolic stability in human liver microsomes assessed as parent compound remaining at […] after 10 mins; type: ADME, microsome; conditions: read-out: Stability
[6] = Metabolic stability in rat liver microsomes assessed as parent compound remaining at […] after 10 mins; type: ADME, microsome; conditions: read-out: Stability
[7] = Agonist activity at recombinant human 5-HT2C receptor D134A mutant expressed in HEK293E cells assessed as induction of intracellular Ca2+ levels after 90 secs by Fluo-4-dye based FLIPR assay; type: cell-based; conditions: HEK293
[8] = biological target: T1, 5-hydroxytryptamine receptor 2B; assay: Intrinsic activity at recombinant human 5-HT2B receptor expressed in HEK293E cells assessed as induction of intracellular Ca2+ levels after 90 secs by Fluo-4-dye based FLIPR assay relative to serotonin; type: functional, cell-based; conditions: HEK293; method in brief: as §2

T1 sequence (P41595 whole entry, canonical isoform): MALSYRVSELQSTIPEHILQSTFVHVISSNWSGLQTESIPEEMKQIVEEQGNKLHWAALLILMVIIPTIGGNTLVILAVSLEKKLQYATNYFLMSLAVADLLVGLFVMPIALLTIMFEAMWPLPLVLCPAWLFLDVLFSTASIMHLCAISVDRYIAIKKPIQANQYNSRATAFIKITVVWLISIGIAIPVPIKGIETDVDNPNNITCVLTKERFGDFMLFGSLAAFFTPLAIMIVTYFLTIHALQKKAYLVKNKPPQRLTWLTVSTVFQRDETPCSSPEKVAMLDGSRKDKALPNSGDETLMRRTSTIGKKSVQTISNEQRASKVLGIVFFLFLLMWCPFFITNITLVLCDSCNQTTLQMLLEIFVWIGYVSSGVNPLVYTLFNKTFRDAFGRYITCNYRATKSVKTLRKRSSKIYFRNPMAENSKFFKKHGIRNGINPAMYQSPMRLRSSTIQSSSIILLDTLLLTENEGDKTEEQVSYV
Sequence of 5-hydroxytryptamine receptor 2A (P28223 whole entry): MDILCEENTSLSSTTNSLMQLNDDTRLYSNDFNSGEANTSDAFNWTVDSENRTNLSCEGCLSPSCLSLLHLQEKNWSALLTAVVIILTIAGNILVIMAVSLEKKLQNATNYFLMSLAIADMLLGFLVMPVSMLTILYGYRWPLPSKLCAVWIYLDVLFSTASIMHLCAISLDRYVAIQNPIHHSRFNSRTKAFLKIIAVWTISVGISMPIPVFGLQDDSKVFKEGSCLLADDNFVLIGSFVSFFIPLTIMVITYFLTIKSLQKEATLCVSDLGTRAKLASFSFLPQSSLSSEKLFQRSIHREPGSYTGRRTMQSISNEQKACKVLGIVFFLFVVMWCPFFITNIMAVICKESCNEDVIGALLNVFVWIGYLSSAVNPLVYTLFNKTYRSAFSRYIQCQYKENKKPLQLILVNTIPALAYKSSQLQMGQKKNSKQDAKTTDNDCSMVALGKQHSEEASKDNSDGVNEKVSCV

Row | Compound | pEC50 [1] | pEC50 [2] | Intrinsic activity [3] | pEC50 [4] | remaining at 10 min [5] | remaining at 10 min [6] | pEC50 [7] | Intrinsic activity [8]
1 | CCn1nc(-c2cccc3ccccc23)cc1-c1nccn1C | < 5.00 | < 5.00 | 0.8 | 7.43 to 7.57 | 5% | – | – | –
2 | CCn1nc(-c2cccc3ccccc23)cc1-c1nnnn1C | < 5.30 | 5.60 to 5.74 | 0.6 | 6.35 | 4% | – | – | –
3 | Cc1sc(-c2cccc3ccccc23)cc1C(=O)N1CCC(CO)CC1 | < 5.00 | < 5.00 | 0.8 | 6.92 to 7.33 | 66% | 23% | – | –
4 | Cc1nc(-c2cccc3ccccc23)sc1C(=O)N(C)CCO | < 5.00 | < 5.00 | 0.9 | 7.30 to 7.52 | 67% | 22% | – | –
5 | Cc1nc(-c2cccc3ccccc23)sc1C(=O)N1CCc2[nH]cnc2C1 | < 5.00 | < 5.00 | 1 | 7.17 | 70% | 15% | – | –
6 | Cc1nc(-c2cccc3ccccc23)sc1C(=O)N(CCO)C(C)C | < 5.00 | < 5.00 | – | < 5.00 | 28% | 7% | – | –
7 | Cn1ccnc1-c1cc(-c2cccc3ccccc23)nn1C | < 5.00 | 6.90 to 7.03 | 0.9 | 7.06 to 7.24 | 15% | – | – | –
8 | Cc1nn(-c2cccc3ccccc23)cc1C(=O)N1CCC(CO)CC1 | < 5.00 | < 5.00 | 1 | 7.80 | 88% | 51% | – | –
9 | Cn1nc(-c2cccc3ccccc23)cc1-c1cccnn1 | < 5.00 | < 5.30 | 1.2 | 7.40 to 7.60 | 12% | – | – | –
10 | Cc1nc(-c2cccc3ccccc23)sc1C(=O)N(C)CCc1cccnc1 | < 5.00 | < 5.00 | 0.7 | 7.41 to 7.42 | < 1% | 1% | – | –
11 | CCn1nc(-c2cccc3ccccc23)cc1-c1cccnn1 | < 5.00 | 6.05 | 1.2 | 7.82 | 17% | – | – | –
12 | Cc1nc(-c2cccc3ccccc23)sc1C(=O)N1CCCCC1 | < 5.00 | < 5.00 | 1 | 7.62 | 24% | 1% | – | –
13 | Cc1nc(-c2cccc3ccccc23)sc1C(=O)N1CCOCC1 | < 5.00 | < 5.00 | 0.8 | 6.94 to 7.02 | 50% | 6% | – | –
14 | O=C(c1csc(-c2cccc(Cl)c2Cl)n1)N1CCOCC1 | < 5.00 | < 5.00 | 0.8 | 6.89 to 6.92 | – | – | 8.70 | –
15 | COCCN(C)C(=O)c1sc(-c2cccc3ccccc23)nc1C | < 5.00 | < 5.00 | 0.9 | 7.85 | 28% | 7% | – | –
16 | CCn1nc(-c2cccc3ccncc23)cc1-c1cccnn1 | < 5.00 | < 5.00 | 0.7 | 7.37 to 7.89 | 16% | – | – | –
17 | Cc1cc(-c2cccc3ccccc23)sc1C(=O)N1CCC(CO)CC1 | < 5.00 | < 5.30 | 1 | 7.70 | 87% | 20% | – | –
18 | Cc1nc(-c2cccc3ccccc23)oc1C(=O)N1CCC(CO)CC1 | < 5.00 | < 5.00 | 0.9 | 6.85 to 7.20 | 33% | 24% | – | –
19 | Cc1oc(-c2cccc3ccccc23)nc1C(=O)N1CCC(CO)CC1 | < 5.00 | < 5.00 | 1 | 6.24 to 6.42 | 62% | 16% | – | –
20 | CCn1nc(-c2cccc3ccccc23)cc1-c1ncnn1C | < 5.00 | < 5.00 | 0.7 | 6.21 to 6.72 | 4% | – | – | –
21 | Cc1nc(-c2cccc3ccccc23)sc1C(=O)N1CCCC(O)CC1 (configuration not stated) | < 5.00 | < 5.00 | 0.9 | 7.60 to 7.77 | 50% | 8% | – | –
22 | Cc1cn(-c2cccc3ccccc23)cc1C(=O)N1CCC(CO)CC1 | < 5.00 | < 5.00 | 0.7 | 6.36 to 6.43 | 67% | 18% | – | –
23 | Cc1nc(-c2cccc3ccccc23)sc1C(=O)N(C)Cc1cccnc1 | < 5.00 | < 5.00 | 0.8 | 7.82 to 7.92 | 5% | 4% | – | –
24 | Cn1cc(-c2cccc3ccccc23)cc1C(=O)N1CCC(CO)CC1 | < 5.00 | < 5.00 | 1 | 7.35 to 7.39 | 76% | 57% | – | –
25 | Cc1nn(-c2cccc3ccccc23)nc1C(=O)N1CCC(CO)CC1 | < 5.00 | < 5.00 | 1 | 6.41 to 6.48 | 58% | 24% | – | –
26 | CCn1nc(-c2cccc3cccnc23)cc1-c1cccnn1 | 8.22 to 8.52 | 6.82 | 1 | 8.70 | 8% | – | – | 0.2
27 | Cc1nc(-c2cccc3ccccc23)sc1C(=O)N1CCC(O)CC1 | < 5.00 | < 5.00 | 0.9 | 7.33 | 84% | 34% | – | –
28 | Cc1nc(-c2cccc3ccccc23)sc1C(=O)N(C)C | < 5.00 | < 5.00 | 1 | 7.14 to 7.23 | – | – | – | –
